These results are taken from PubChem BioAssay AID1800 (The Scripps Research Institute Molecular Screening Center, 2009).

Hit rate of the full screen: of about 290,000 compounds, about 1,600 (0.55%) were called active.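 The calls were made as follows: active = inhibition above the mean of all tested compounds plus 3 SD, set per campaign (cut at about 35% in these data); inactive = the rest.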 Shown is part of a subset that was picked to be rich in actives.

The subject of this experiment is Hepatitis C virus NS3 helicase. Nature of the experiment: HCV NS3 DNA unwinding blockers – biochemical, Cy5 molecular beacon fluorescence, primary screen (AID 1800).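 Also: 0% = DMSO wells and 100% = thioflavine S control wells.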 The note with it: at 10.9 µM, hits give high values. In a few lines:
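Compound dosing – single dose, 10.9 µM nominal final, DMSO 0.8% final · System – NS3 helicase fragment of HCV · Buffer or medium – MOPS pH 6.5, MgCl2, DTT, Tween20, BSA · Signal – Cy5 beacon fluorescence read at start and 1 h · Also added – annealed dual-labelled DNA beacon duplex, ATP-started · Schedule – 1 h at 25 °C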
As for `Cc1cc(/C=C2/C(=N)N3C(=NC2=O)SN=C3S(C)(=O)=O)c(C)n1-c1ccccc1`, the inhibition is 20% (inactive).
As for `O=C1c2ccccc2S(=O)(=O)N1Cc1c(F)cccc1Cl`, the inhibition was 0.54% (inactive).
As to `COc1ccc(NC(=O)CCN2C(=O)/C(=C/c3ccc4c(c3)OCO4)SC2=S)cc1`, the inhibition was -4.44% (inactive).
For `COc1ccc(C(=O)NC2CCN(C(=S)NCCc3ccccc3)CC2)cc1` the value was 0.36% (inactive); for `Cc1ccc(OCc2cc(C(=O)N(C)CCn3ccnc3C)no2)cc1C`, -14.7% (inactive); for `Cc1ccc(N=C2NC(=O)/C(=C/C=C/c3ccco3)S2)cc1C`, 60.8% (active).
Take `CCc1noc(C)c1C(=O)N1CCCC(N2CCN(c3ccc(F)cc3)CC2)C1` (centres undefined): the inhibition was 8.93% (inactive).
For the compound `CCOC(=O)c1ccccc1N1C(=O)C2Sc3[nH]c(=O)sc3C(/C=C/c3ccccc3)C2C1=O` (centres undefined), the inhibition is 37.9% (active).
`CCOCCCN(C)C1CCN(C(=O)c2oc3ccccc3c2NC(=O)COc2cccc(C)c2)CC1`: the inhibition is -20.2% (inactive).
Turning to `Cc1cc(C(=O)CSc2nc(N)cc(=O)[nH]2)c(C)n1Cc1ccco1`, the inhibition was 22.4% (inactive).
As to `Cn1ncc2c(N3CCCCC3)nc(NCCCO)nc21`, the inhibition is 5.11% (inactive).
On to `Cc1ccc(OCC(=O)c2cc(C)n(Cc3ccco3)c2C)c([N+](=O)[O-])n1`, for which the inhibition is 41.5% (active).
For the compound `NC(=O)c1nsc(C(=O)N(CCCN2CCOCC2)C(C(=O)NC2CCCCC2)c2ccc(Cl)cc2)c1N` (centres undefined), the inhibition is 13.6% (inactive).
Turning to `CN1C(=O)/C(=C\c2ccc(-c3ccccc3)o2)SC1=S`, the inhibition was 23.6% (inactive).
For the compound `Cc1ccccc1CCNC(=O)C1CCC(=O)N(Cc2ccc(Cl)cc2)C1` (centres undefined), the inhibition is -13.2% (inactive).
Turning to `CCOc1ccc(C(C(=O)NCCOC)N(CCOC)C(=O)CCC(=O)Nc2ccccn2)cc1` (centres undefined), the inhibition is 38.9% (active).
For the compound `COc1ccccc1C1/C(=C(/O)c2ccc(OC(C)C)cc2)C(=O)C(=O)N1c1cc(C)on1` (centres undefined), the inhibition is 43.1% (active).
For the compound `CN1CCN(C(=O)c2cnn(-c3ccccc3)c2NC(=O)c2ccc([N+](=O)[O-])cc2)CC1`, the inhibition is 5.97% (inactive).
For `Cc1nn2c(c1-c1ccccc1)N=C(c1ccco1)CC2c1ccccc1` (centres undefined), the inhibition is 39.1% (active).
In the case of `CC(C)C1Cc2c(sc3c2c(=O)n(-c2ccccc2)c2nncn32)CO1` (centres undefined), the inhibition was 1.09% (inactive).
For `COc1ccc(/C=C(/NC(=O)c2ccccc2)C(=O)Nc2cccc(C(=O)O)c2)cc1` the value was 3.56% (inactive).
For `CCCn1c(C2CCCN2c2nc(-c3ccc(C)cc3)cs2)nc2cc(Cl)c(N3CCCCC3)cc21` (centres undefined), the inhibition was 35.5% (inactive).
With `CNc1nnc(-c2ccco2)s1`, the inhibition is -1.81% (inactive).
As to `O=C(c1ccc(F)cc1)n1c(=S)nc2ccccn21`, the inhibition was 12% (inactive).
Turning to `COc1ccc(C)cc1-n1nnnc1SCC(=O)c1cc(C)n(Cc2ccco2)c1C`, the inhibition is 52.1% (active).
As to `CC1=C(C(=O)OCC2CCCCC2)C(c2ccc(F)cc2)NC(=O)N1` (centres undefined), the inhibition was 0.43% (inactive).
With `Cc1cc(C(=O)N/N=C/c2ccccc2[N+](=O)[O-])c(C)o1`, the inhibition was 5.42% (inactive).
In the case of `COc1cc(C2C(C(=O)c3ccco3)=C(O)C(=O)N2c2cc(C)on2)ccc1OCc1ccccc1` (centres undefined), the inhibition was 43.6% (active).
For `O=C(Oc1ccc(F)cc1)N1CCOCC1` the value was 4.09% (inactive); for `CCOc1ccc(S(=O)(=O)N2CCC(C(=O)NCc3ccccn3)CC2)cc1Cl`, 4.14% (inactive).
As to `CSc1nc2ccccc2c(=O)n1Cc1ccc(F)cc1`, the inhibition is -9.76% (inactive).
On to `CC(=O)Nc1ccc(C(=O)N(C2=NC(C)CS2)c2ccc(Cl)cc2)cc1` (centres undefined), for which the inhibition was -10.2% (inactive).
Take `CC(Oc1ccccc1)C(=O)Nc1oc(-c2ccco2)c(-c2ccco2)c1C#N` (centres undefined): the inhibition is 52.5% (active).
Take `CCCN1CCn2c3c(c4cc(Br)ccc42)CCCC31` (centres undefined): the inhibition is -17.6% (inactive).
Regarding `COc1cc(/C=C2/C(=O)NN(c3cccc(Cl)c3)C2=O)cc(Br)c1O`, the inhibition was 64.2% (active).
Take `O=C(O)CCCC(=O)N1N=C(c2ccco2)CC1c1ccco1` (centres undefined): the inhibition is 1.26% (inactive).
As for `Cc1ccc(NC(=O)[C@H](Cc2ccccc2)NC(=O)C2CCNCC2)cc1`, the inhibition was -12.4% (inactive).
For the compound `COc1ccc(CNS(=O)(=O)c2ccc(NC(=O)N3CCCCC3)cc2)cc1`, the inhibition was -6.52% (inactive).
As for `Cc1ccc(S(=O)(=O)NCCC(=O)Nc2cccc(S(N)(=O)=O)c2)cc1C`, the inhibition is -12.2% (inactive).
Consider `N#C/C=C(/c1ccc(F)cc1)N1CCOCC1`, for which the inhibition was 40.5% (active).
With `COc1ccc(OC)c(-n2nnnc2SCC(=O)Nc2cc(C)ccc2OC)c1`, the inhibition was -1.59% (inactive).
As to `COc1ccc2oc(C(=O)NCC(Cc3ccccc3)N(C)C)c(C)c2c1` (centres undefined), the inhibition is -39.7% (inactive).
For `CCC(NC(=O)c1ccccc1NC(=O)c1ccccc1)C(=O)NNC(=O)CSc1nc2ccccc2o1` (centres undefined), the inhibition was -3.35% (inactive).
To `O=C(NNc1ccccn1)c1ccc(Cl)nc1` belongs -0.49% (inactive); to `COC(OC)c1ccnc(SCc2ccccc2Cl)n1`, -11.3% (inactive); to `COc1ccc(/C=C2\SC(=S)N(CCCC(=O)NC3CCCC3)C2=O)cc1OC`, 19% (inactive).
For `COc1ccc(Cn2c(-c3ccc(Cl)cc3)c[n+]3ccccc23)cc1` the value was -35.9% (inactive); for `COc1ccc(/C=C/C(=O)c2cc(Br)ccc(=O)c2O)cc1`, 45.2% (active); for `Cc1ccc2nc3c(cc(C(=O)NCCc4ccccc4)c(=N)n3CC3CCCO3)c(=O)n2c1` (centres undefined), -6.17% (inactive).
To `Cc1cc2nc3c(=O)n(Cc4ccccc4)c(=O)[nH]c3nc2cc1N` belongs -1.52% (inactive); to `COc1ccc(C2=NN(C(C)=O)C(c3ccccc3)C2)cc1` (centres undefined), -3.52% (inactive); to `O=c1c2c(-c3ccccc3)ccnc2[nH]n1-c1ccccc1`, 47.7% (active).
Regarding `COc1ccc(C2C3=C(CCCC3=O)N(CC(=O)O)C3=C2C(=O)CCC3)cc1`, the inhibition was 2.66% (inactive).
Take `COCCN1CCn2c(nc3cc(NS(C)(=O)=O)ccc32)C1`: the inhibition is -2.65% (inactive).
As for `Cc1cccc(N(C)C(=O)c2cc(S(=O)(=O)N3CCCCC3)c[nH]2)c1`, the inhibition is -16.4% (inactive).
As to `COc1ccccc1N1CCN(C(=O)CCS(=O)(=O)c2ccc3c(c2)NC(=O)C(C)S3)CC1` (centres undefined), the inhibition was 38.1% (active).
To `Cc1ccc(N=Cc2c(O)cc(C)oc2=O)c(C)c1` belongs -4.71% (inactive); to `CC1Sc2ccc(S(=O)(=O)CCC(=O)NCc3ccccc3Cl)cc2NC1=O` (centres undefined), 8.3% (inactive); to `CC1(C)NC(=O)N(CCCCSc2ccc(Cl)cc2)C1=O`, -1.4% (inactive).
To `CN(Cc1ccc(F)cc1)C(=O)COc1ccc2ccccc2c1` belongs -17.8% (inactive); to `O=S(=O)(NCc1ccc(Cl)cc1Cl)c1cccs1`, 7.61% (inactive); to `Cc1ccc(C2Nc3cccc4cccc(c34)N2)cc1`, 38.8% (active).
For the compound `COc1ccc(S(=O)(=O)N2CCSCC2)cc1`, the inhibition was 9.62% (inactive).
As to `O=C(c1ccco1)N1CCN(C(=S)Nc2cc(F)cc(F)c2)CC1`, the inhibition is -5.92% (inactive).
To `O=C(COc1ccc2c(c1)CCC2)N1CCN(c2ccc(F)cc2)CC1` belongs -11.2% (inactive).
For the compound `Cc1cccc(NC(=O)CCn2c(=O)oc3ccccc32)c1`, the inhibition was -6.84% (inactive).
For `CCC(C(=O)OC)n1cnc2c(oc3ccccc32)c1=O` (centres undefined) the value was -6.44% (inactive).
On to `CCN(CCCNC(=O)c1ccc2c(c1)NC(=O)CN2C)c1cccc(C)c1`, for which the inhibition was 2.74% (inactive).
As to `Cc1ccc(S(=O)(=O)NCC(=O)N(CC(=O)NCC2CCCO2)c2cccc(F)c2)cc1` (centres undefined), the inhibition was -2.87% (inactive).
Turning to `CCC1C/C(=C/c2cccs2)C(=O)/C(=C/c2cccs2)C1` (centres undefined), the inhibition is 44.1% (active).
As to `Cc1ccc(Nc2nnc(SCc3ccccc3)s2)cc1`, the inhibition is -1.63% (inactive).
With `O=c1cc(O)c(-c2cccc(C(F)(F)F)c2)c(Cl)[nH]1`, the inhibition is 13.8% (inactive).
With `COC1=C/C(=C/c2c(N)n3nc(CC(=O)N4CCOCC4)sc3nc2=O)C=CC1=O`, the inhibition was 13.6% (inactive).
Regarding `Cc1[nH]n(C(N)=S)c(=O)c1N=Nc1ccc(Cl)cc1Cl`, the inhibition is 44.7% (active).
As to `Cc1cccc(CCNS(=O)(=O)c2ccc3c(c2)NC(=O)CO3)c1`, the inhibition was -2.06% (inactive).
Turning to `O=C(CCCN1C(=O)/C(=C\c2ccccc2)SC1=S)Nc1ccccc1O`, the inhibition was -2.1% (inactive).
To `CC1CCCN(c2ccc(C(=O)NCCc3ccccc3)cn2)C1` (centres undefined) belongs -1.78% (inactive); to `COc1cc(NC(=O)CCS(=O)(=O)c2ccc3c(c2)oc(=O)n3C)cc(OC)c1`, 3.01% (inactive); to `CC(C)c1ccc(C2C(C(=O)c3ccco3)=C(O)C(=O)N2CC2CCCO2)cc1` (centres undefined), 55.9% (active).
With `O=C(CCl)NNc1cccc(Cl)n1`, the inhibition was 60.9% (active).
For `COc1ccc(Cl)cc1NC(=O)CN(C)C(=O)CCCc1c[nH]c2ccccc12`, the inhibition is -11.3% (inactive).
Consider `COC(=O)c1ccc(/C=C2/C(=O)Oc3ccccc32)cc1`, for which the inhibition was 4.46% (inactive).
On to `CCc1cccc(C)c1N1C(=O)CN(Cc2ccccc2)C1=S`, for which the inhibition was -10.7% (inactive).
As to `COCCCNS(=O)(=O)c1cccc(S(=O)(=O)c2cccc(S(=O)(=O)NCCCOC)c2)c1`, the inhibition is 3.55% (inactive).
For the compound `CC(=O)Nc1ccc(NC(=O)CCCNC(=O)c2ccc(Cl)cc2)cc1`, the inhibition was -9.29% (inactive).
To `CS(=O)(=O)N1CCc2cc(C(=O)Nc3ccccc3Br)ccc21` belongs 5.96% (inactive).
Turning to `COc1ccc(S(=O)(=O)N(C)CC(=O)N2CCCC2)cc1`, the inhibition is -9.23% (inactive).
Regarding `Cc1cccc(-n2ncc(Cl)c(Cl)c2=O)c1`, the inhibition is 10.4% (inactive).
As to `COc1ccc(C2/C(=C(/O)c3ccccc3)C(=O)C(=O)N2C)c(OC)c1` (centres undefined), the inhibition was 3.37% (inactive).
To `COc1ccc(C)cc1NC(=O)NCCCCc1ccccc1` belongs 2.02% (inactive); to `Cc1ccc(OCC(=O)Nc2ccccc2Sc2ccc(Cl)cc2)c([N+](=O)[O-])n1`, -5.04% (inactive); to `CCOC(=O)c1nnn(-c2nc(OC)nc(N(C)C)n2)c1-c1ccccc1`, 39.7% (active).
Turning to `COC(=O)c1cc(S(=O)(=O)N2CCC(C(N)=O)CC2)oc1C`, the inhibition was 4.32% (inactive).
On to `CC1(C)CC(=O)c2c(n(S(=O)(=O)c3ccccc3)c3ccc(NS(=O)(=O)c4ccccc4)cc23)C1`, for which the inhibition was -3.21% (inactive).

Broadly, the inhibition is the change of the read-out against control, counted positive when it falls.
